Results on 1 compound are retold here after ChEMBL document CHEMBL1909525, “Synthesis and anticonvulsant activity of novel 2,6-diketopiperazine derivatives. Part 1: perhydropyrrole[1,2-a]pyrazines” (Eur J Med Chem, 2011).

For data set [1], the species on record is Rattus norvegicus. Description: Inhibition of voltage-gated sodium channel in Wistar rat cerebral prefrontal coronal slices assessed as decrease of 0.1 Hz current-induced current amplitude at 10 to 100 uM after 5 mins by whole cell voltage clamp method. A digest of the protocol: (§1)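 Whole-cell voltage clamp on mechanically dispersed mPFC cells from coronal prefrontal slices of 3-week-old male Wistar rats. Bath: TEA-OH 90, NaCl 30, HEPES 10, MgCl2 2, CaCl2 2, glucose 15 mM, pH 7.4. Na+ currents evoked at 0.1 Hz by a step to -20 mV (30 ms) after a -100 mV prepulse (1000 ms). Amplitude compared before and after 5 min compound application; n = 3.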

For data set [2], the system named is Mus musculus. As to the kind of experiment: Anticonvulsant activity in albino Carworth Farms No.1 mouse assessed as protection against electric-current for 3 secs-induced seizure at 75 mg/kg, ip after 0.5 hrs by 6Hz minimal clonic seizure test. In kind it is functional, organism-based. Details: dose 75 mg/kg. A digest of the protocol:
(§2)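 6 Hz psychomotor seizure test in mice. Compound given i.p. as a suspension in 0.5% methylcellulose. Corneal stimulation at 32 mA, 0.2-ms monopolar rectangular pulses at 6 Hz for 3 s, from a constant-current device. Tests run 0.25–4 h after dosing. A mouse counted as protected if it resumed normal exploratory behaviour within 10 s; scored as protected/tested.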

The species entered for data set [3] is Mus musculus. Description: Protective index, ratio of TD50 for albino Carworth Farms No.1 mouse to ED50 for albino Carworth Farms No.1 mouse by maximal electroshock-induced seizure test. In kind it is functional. An outline of the steps: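 Mouse quantification at the time of peak effect, compound given i.p. in 0.5% methylcellulose. Groups of at least eight mice received varied doses until at least two points fell between 100 and 0% response. PI = TD50/ED50 MES.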

Data set [4] deals with Mus musculus. As to the kind of experiment: Anticonvulsant activity in albino Carworth Farms No.1 mouse assessed as protection against subcutaneous metrazol-induced seizure at 300 mg/kg, ip after 4 hrs. In kind it is functional, organism-based. Details: dose 300 mg/kg. An outline of the steps: (§3)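 Mouse scMET test. Compound given i.p. (30, 100 or 300 mg/kg) in 0.5% methylcellulose. Pentylenetetrazole 85 mg/kg (CD97) given s.c. at 0.5 or 4 h, then mice observed for 30 min. Protection is absence of clonic spasms; scored as protected/tested.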

Data set [5] is filed under the species Rattus norvegicus. Description: Activation of voltage-gated sodium channel in Wistar rat cerebral prefrontal coronal slices assessed as increase of 0.1 Hz current-induced current amplitude at 10 uM after 5 mins by whole cell voltage clamp method. An outline of the steps: as §1
The subject of data set [6] is Mus musculus. Description: Anticonvulsant activity in albino Carworth Farms No.1 mouse assessed as protection against subcutaneous metrazol-induced seizure at 30 mg/kg, ip after 0.5 hrs. In kind it is functional, organism-based. Details: dose 30 mg/kg. A digest of the protocol:
as §3

For data set [7], the species on record is Rattus norvegicus. Description: Activation of voltage-gated sodium channel in Wistar rat cerebral prefrontal coronal slices assessed as increase of 0.1 Hz current-induced current amplitude at 100 uM after 5 mins by whole cell voltage clamp method. A digest of the protocol: as §1
In data set [8] the test system is Mus musculus. Description: Anticonvulsant activity in albino Carworth Farms No.1 mouse assessed as protection against subcutaneous metrazol-induced seizure at 100 mg/kg, ip after 0.5 hrs. In kind it is functional, organism-based. On the set-up: dose 100 mg/kg. An outline of the steps:
as §3

The test system of data set [9] is Mus musculus. As to the kind of experiment: Neurotoxicity in albino Carworth Farms No.1 mouse assessed as motor impairment at 30 mg/kg, ip after 0.5 hrs by rotarod test. It counts as toxicity, organism-based. Details: dose 30 mg/kg, route intraperitoneal. To be noted: in vivo. An outline of the steps: (§4)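 Rotorod neurotoxicity in mice at 6 r.p.m. Compound given i.p. (30, 100, 300 mg/kg) in 0.5% methylcellulose; tested at 30 min and 4 h. Impairment is inability to keep equilibrium on the rod for a given time; scored as impaired/tested.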

Data set [10] is filed under the species Rattus norvegicus. As to the kind of experiment: Inhibition of voltage-gated sodium channel in Wistar rat cerebral prefrontal coronal slices assessed as decrease of […] current-induced current amplitude at 100 uM after 5 mins by whole cell voltage clamp method (reference value: 8 +/- 2.3%). Details: scale not given: the % may be the effect or the level left.

The species entered for data set [11] is Rattus norvegicus. Description: Inhibition of voltage-gated sodium channel in Wistar rat cerebral prefrontal coronal slices assessed as decrease of 10 Hz current-induced current amplitude at 10 to 100 uM after 5 mins by whole cell voltage clamp method. An outline of the steps:
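Na+ currents recorded by whole-cell voltage clamp in dispersed mPFC cells from coronal prefrontal slices of 3-week-old male Wistar rats. TEA-based bath, pH 7.4. Trains of 100 pulses at 10 Hz, each a step to -20 mV after a -100 mV prepulse. Amplitude decline over the train compared between control and 5 min compound application; n = 3.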

Data set [12] concerns Mus musculus. As to the kind of experiment: Anticonvulsant activity in ip dosed albino Carworth Farms No.1 mouse assessed as protection against subcutaneous metrazol-induced seizure after 0.25 hrs. It counts as functional. To be noted: albino Carworth Farms No.1, 0.25 h. An outline of the steps: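 Mouse quantification at the time of peak effect, compound given i.p. in 0.5% methylcellulose. Groups of at least eight mice received varied doses until at least two points fell between 100 and 0% response. ED50 (MES, scMET) and TD50 (rotorod) with 95% CI by probit analysis (Finney). PI = TD50/ED50 MES.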

In data set [13] the test system is Mus musculus. As to the kind of experiment: Toxicity in albino Carworth Farms No.1 mouse assessed as sedation at 300 mg/kg, ip after 0.5 hrs by rotarod test. To be noted: in vivo. On the set-up: dose 300 mg/kg, route intraperitoneal. In kind it is organism-based. A digest of the protocol:
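Mice (18–25 g) were given 30, 100 or 300 mg/kg i.p. in 0.5% (v/v) aqueous methylcellulose. Neurotoxicity was checked on a 6 r.p.m. rotorod 30 min and 4 h after dosing and scored as inability to keep equilibrium. Death following tonic extension and sedation were recorded as observations (number of animals/number tested).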

In data set [14] the test system is Mus musculus. Description: Neurotoxicity in albino Carworth Farms No.1 mouse assessed as motor impairment at 100 mg/kg, ip after 0.5 hrs by rotarod test. It counts as toxicity, organism-based. On the set-up: dose 100 mg/kg, route intraperitoneal. As to conditions: in vivo. A digest of the protocol: as §4
For data set [15], the system named is Mus musculus. Description: Anticonvulsant activity in albino Carworth Farms No.1 mouse assessed as protection against maximal electroshock-induced seizure at 30 mg/kg, ip after 0.5 hrs. It counts as functional, organism-based. Details: dose 30 mg/kg. A digest of the protocol: (§5)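 Mouse MES test with compound given i.p. (30, 100 or 300 mg/kg) in 0.5% methylcellulose; tested at 0.5 and 4 h. Corneal stimulus of 50 mA at 60 Hz for 0.2 s, electrodes primed with 0.5% butacaine in 0.9% NaCl. Protection is abolition of hindlimb tonic extension; scored as protected/tested.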

For data set [16], the system named is Rattus norvegicus. Description: Toxicity in albino Sprague-Dawley rat pilocarpine-induced status epilepticus model assessed as change in body weight in protected rat at 65 mg/kg, ip measured after 24 hrs of time from first stage 3 seizures. As to conditions: in vivo. On the set-up: dose 65 mg/kg, route intraperitoneal. It counts as organism-based. A digest of the protocol:
(§6)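 Male albino Sprague-Dawley rats (150–180 g) received compound i.p., then a pilocarpine challenge immediately (0 min) or 30 min after treatment. The outcome was protection or no protection from seizures, scored as number protected/number tested. Average body weight change (g) ± S.E.M. was reported separately for protected and non-protected rats.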

The subject of data set [17] is Mus musculus. As to the kind of experiment: Anticonvulsant activity in albino Carworth Farms No.1 mouse assessed as protection against electric-current for 3 secs-induced seizure at 75 mg/kg, ip after 1 hr by 6Hz minimal clonic seizure test. On the set-up: dose 75 mg/kg. It counts as functional, organism-based. An outline of the steps: as §2
Data set [18] relates to Mus musculus. As to the kind of experiment: Anticonvulsant activity in albino Carworth Farms No.1 mouse assessed as protection against maximal electroshock-induced seizure at 100 mg/kg, ip after 4 hrs. It counts as functional, organism-based. On the set-up: dose 100 mg/kg. A digest of the protocol: as §5
Data set [19] deals with Rattus norvegicus. Description: Toxicity in albino Sprague-Dawley rat pilocarpine-induced status epilepticus model assessed as change in body weight in non-protected rat at 130 mg/kg, ip measured after 24 hrs of time from first stage 3 seizures. It counts as organism-based. On the set-up: dose 130 mg/kg, route intraperitoneal. As to conditions: in vivo. A digest of the protocol: as §6

In data set [20] the test system is Mus musculus. As to the kind of experiment: Anticonvulsant activity in albino Carworth Farms No.1 mouse assessed as protection against electric-current for 3 secs-induced seizure at 100 mg/kg, ip after 0.5 hrs by 6Hz minimal clonic seizure test. It counts as functional. A digest of the protocol:
as §2

The test system of data set [21] is Mus musculus. Description: Anticonvulsant activity in albino Carworth Farms No.1 mouse assessed as protection against maximal electroshock-induced seizure at 300 mg/kg, ip after 0.5 hrs. In kind it is functional, organism-based. On the set-up: dose 300 mg/kg. A digest of the protocol: as §5

Calls of active or inactive are those of the source. No cut-off for these calls is given here.

In the case of `O=C1NC(=O)[C@@H]2CCCN2[C@H]1c1ccccc1`, the inhibition entry in the data set filed under Rattus norvegicus [1] and in the data set listed under Rattus norvegicus [11] was “inactive” in each case. Besides, the result in the data set on Mus musculus [2] was Active. Moreover, in the data set listed under Mus musculus [3], the “Ratio TD50/ED50” value amounted to 1.7. Besides, the outcome in the data set on Mus musculus [4], in the data set with Mus musculus [6], in the data set with Mus musculus [8], in the data set on Mus musculus [15], in the data set with Mus musculus [17] and in the data set on Mus musculus [18] was inactive. Besides, the result in the data set with Mus musculus [20] and in the data set on Mus musculus [21] was inactive. Besides, the Activity in the data set listed under Rattus norvegicus [5] is 3%; in the data set filed under Rattus norvegicus [7], 8.4%; in the data set with Mus musculus [9] it was “Non-toxic”; in the data set listed under Rattus norvegicus [10], 14.1%; with Mus musculus [13] it was “Toxic”; in the data set with Mus musculus [14], “Non-toxic”. Besides, the Activity in the data set on Rattus norvegicus [16] is 4.4 g; in the data set with Rattus norvegicus [19], -22.5 g. Besides, in the data set with Mus musculus [12], the ED50 was 87.9 mg/kg.
